From ChEMBL document CHEMBL4196209, “Validation of Matrix Metalloproteinase-9 (MMP-9) as a Novel Target for Treatment of Diabetic Foot Ulcers in Humans and Discovery of a Potent and Selective Small-Molecule MMP-9 Inhibitor That Accelerates Healing” (J Med Chem, 2018)
Activity calls are given as the source filed them. No cut-off for these calls is given here.

Experiments:
Mus musculus [1] = assay: Inhibition of MMP9 activity in db/db BKS.Cg-Dock7m+/+ Lepr db/J mouse model of full-thickness excision using DQ-gelatin substrate at 50 ug/wound/day for 14 days dosed topically 1 day after wound creation by in-situ zymography; assay type: functional, organism-based
Mus musculus [2] = assay: Inhibition of MMP8 activity in db/db BKS.Cg-Dock7m+/+ Lepr db/J mouse model of full-thickness excision using DQ-collagen substrate at 50 ug/wound/day for 14 days dosed topically 1 day after wound creation by in-situ zymography; assay type: functional, organism-based
Outline: (§1)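 Female db/db mice (8 weeks, ~40 g) with 8 mm full-thickness dorsal excision wound, Tegaderm-covered; from day 1, 100 µL of 0.5 mg/mL aqueous solution (50 µg/wound/day) or water vehicle topically once daily for 14 days. Wounds measured days 0, 7, 10, 14; cryosections for H&E re-epithelialization and DQ-collagen in-situ zymography, n = 3/group/time point.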

Mus musculus [3] = assay: Induction of wound healing in db/db BKS.Cg-Dock7m+/+ Lepr db/J mouse model of full-thickness excision assessed as increase in re-epithelialization at 50 ug/wound/day for 14 days dosed topically 1 day after wound creation by H and E staining; assay type: functional, organism-based; outline: as §1
[4] = target: T1, Disintegrin and metalloproteinase domain-containing protein 9 (Homo sapiens) (UniProt Q13443); assay: Inhibition of human recombinant ADAM9 at 100 uM using Mca-Pro-Leu-Ala-Gln-Ala-Val-Dpa-Arg-Ser-Ser-Ser-Arg-NH2 substrate
T1 sequence (whole entry): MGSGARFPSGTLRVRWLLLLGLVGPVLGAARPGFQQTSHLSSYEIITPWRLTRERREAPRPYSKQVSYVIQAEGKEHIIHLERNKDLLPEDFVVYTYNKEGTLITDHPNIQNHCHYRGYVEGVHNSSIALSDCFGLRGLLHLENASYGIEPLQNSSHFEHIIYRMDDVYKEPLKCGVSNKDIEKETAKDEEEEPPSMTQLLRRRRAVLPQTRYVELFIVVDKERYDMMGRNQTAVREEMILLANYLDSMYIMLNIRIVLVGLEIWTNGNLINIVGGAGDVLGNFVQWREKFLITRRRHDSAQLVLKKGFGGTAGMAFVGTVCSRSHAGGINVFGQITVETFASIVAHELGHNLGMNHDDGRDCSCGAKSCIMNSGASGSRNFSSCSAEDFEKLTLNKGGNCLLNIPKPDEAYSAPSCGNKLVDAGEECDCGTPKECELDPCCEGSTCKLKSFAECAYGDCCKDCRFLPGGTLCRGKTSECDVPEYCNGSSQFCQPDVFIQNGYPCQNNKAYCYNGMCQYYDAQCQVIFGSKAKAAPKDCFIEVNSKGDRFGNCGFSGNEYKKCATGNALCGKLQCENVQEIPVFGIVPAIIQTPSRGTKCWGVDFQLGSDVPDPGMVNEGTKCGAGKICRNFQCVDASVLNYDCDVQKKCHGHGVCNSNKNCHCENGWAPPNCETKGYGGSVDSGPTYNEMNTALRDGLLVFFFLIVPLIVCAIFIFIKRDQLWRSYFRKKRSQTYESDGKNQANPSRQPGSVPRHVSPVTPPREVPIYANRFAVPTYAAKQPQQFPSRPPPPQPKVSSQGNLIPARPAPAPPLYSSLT
Outline: (§2)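 Fluorogenic continuous assay of recombinant enzymes; Mca-KPLGL-Dpa-AR-NH2 substrate for MMP-1, MMP-8, ADAM10; Mca-PLAQAV-Dpa-RSSSR-NH2 for ADAM9; MOCAc-PLGL-A2pr(Dnp)-AR-NH2 for MMP-2, MMP-9, MMP-14 with Km determined beforehand. Inhibitor stocks 10 mM in DMSO; duplicates, repeated three times; Ki for slow-binding inhibitors from koff/kon.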

[5] = target: 72 kDa type IV collagenase (Homo sapiens, UniProt P08253); assay: Slow binding inhibition of human recombinant MMP2 using MOCAc-Pro-Leu-Gly-Leu-A2pr(Dnp)-Ala-Arg-NH2 substrate; outline: as §2
Chain of 72 kDa type IV collagenase (P08253 whole entry): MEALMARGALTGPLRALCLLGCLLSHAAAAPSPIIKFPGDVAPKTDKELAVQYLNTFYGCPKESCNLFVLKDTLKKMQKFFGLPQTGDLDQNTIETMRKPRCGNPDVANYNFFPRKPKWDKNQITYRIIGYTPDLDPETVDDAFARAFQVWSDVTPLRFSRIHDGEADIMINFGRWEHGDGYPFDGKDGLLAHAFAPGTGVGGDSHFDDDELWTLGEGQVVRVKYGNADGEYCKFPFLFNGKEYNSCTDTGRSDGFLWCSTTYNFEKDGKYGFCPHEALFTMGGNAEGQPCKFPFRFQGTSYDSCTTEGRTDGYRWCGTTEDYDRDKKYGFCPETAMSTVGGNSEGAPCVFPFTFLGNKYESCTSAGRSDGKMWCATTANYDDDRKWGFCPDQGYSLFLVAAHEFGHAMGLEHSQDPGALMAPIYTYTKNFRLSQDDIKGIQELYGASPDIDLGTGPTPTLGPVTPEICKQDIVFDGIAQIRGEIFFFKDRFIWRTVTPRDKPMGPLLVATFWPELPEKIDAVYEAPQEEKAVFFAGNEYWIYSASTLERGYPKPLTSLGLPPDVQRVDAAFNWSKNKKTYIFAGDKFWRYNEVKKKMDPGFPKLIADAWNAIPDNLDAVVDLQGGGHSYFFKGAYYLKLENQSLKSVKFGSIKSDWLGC

Mus musculus [6] = assay: Induction of wound healing in db/db BKS.Cg-Dock7m+/+ Lepr db/J mouse model of full-thickness excision at 50 ug/wound/day for 14 days dosed topically 1 day after wound creation; assay type: functional, organism-based; outline: as §1
[7] = target: T2, Interstitial collagenase (Homo sapiens) (UniProt P03956); assay: Inhibition of human recombinant MMP1 catalytic domain at 100 uM using Mca-Lys-Pro-Leu-Gly-Leu-Dpa-Ala-Arg-NH2 substrate; outline: as §2
T2 sequence (whole entry): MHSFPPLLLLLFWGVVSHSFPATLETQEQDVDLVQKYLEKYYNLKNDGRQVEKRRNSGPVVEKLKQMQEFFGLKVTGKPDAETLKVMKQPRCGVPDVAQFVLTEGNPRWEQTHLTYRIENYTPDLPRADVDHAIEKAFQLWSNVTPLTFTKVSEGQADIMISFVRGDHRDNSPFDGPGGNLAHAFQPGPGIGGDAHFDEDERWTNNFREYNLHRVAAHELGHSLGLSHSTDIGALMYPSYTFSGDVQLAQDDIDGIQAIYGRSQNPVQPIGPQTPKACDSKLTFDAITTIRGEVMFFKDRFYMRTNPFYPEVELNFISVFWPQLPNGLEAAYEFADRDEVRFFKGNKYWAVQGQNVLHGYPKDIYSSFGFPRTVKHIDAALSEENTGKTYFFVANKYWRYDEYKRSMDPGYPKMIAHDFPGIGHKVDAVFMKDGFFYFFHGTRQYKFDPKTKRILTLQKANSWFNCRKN

[8] = target: Matrix metalloproteinase-14 (Homo sapiens, UniProt P50281); assay: Slow binding inhibition of human recombinant MMP14 catalytic domain using MOCAc-Pro-Leu-Gly-Leu-A2pr(Dnp)-Ala-Arg-NH2 substrate; outline: as §2
[9] = target: Stromelysin-1 (Homo sapiens) (UniProt P08254); assay: Inhibition of human recombinant MMP3 catalytic domain at 100 uM using MOCAc-Arg-Pro-Lys-Pro-Val-Glu-Nva-Trp-Arg-Lys(Dnp)-NH2 substrate
Chain of Stromelysin-1 (Homo sapiens) (P08254 100-477 limits assumed): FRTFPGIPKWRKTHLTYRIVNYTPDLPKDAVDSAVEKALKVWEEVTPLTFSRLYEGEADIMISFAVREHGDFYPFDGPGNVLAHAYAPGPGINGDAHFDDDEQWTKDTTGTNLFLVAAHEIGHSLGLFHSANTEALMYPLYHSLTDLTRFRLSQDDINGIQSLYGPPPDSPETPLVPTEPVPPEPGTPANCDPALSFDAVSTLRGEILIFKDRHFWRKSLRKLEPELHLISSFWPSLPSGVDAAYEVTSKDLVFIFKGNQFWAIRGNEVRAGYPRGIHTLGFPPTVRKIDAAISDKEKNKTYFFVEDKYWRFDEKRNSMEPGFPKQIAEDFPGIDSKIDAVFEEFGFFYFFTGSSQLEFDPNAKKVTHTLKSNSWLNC

[10] = target: T3, Disintegrin and metalloproteinase domain-containing protein 10 (Homo sapiens) (UniProt O14672); assay: Inhibition of human recombinant ADAM10 at 100 uM using Mca-Lys-Pro-Leu-Gly-Leu-Dpa-Ala-Arg-NH2 substrate; outline: as §2
T3 sequence (whole entry): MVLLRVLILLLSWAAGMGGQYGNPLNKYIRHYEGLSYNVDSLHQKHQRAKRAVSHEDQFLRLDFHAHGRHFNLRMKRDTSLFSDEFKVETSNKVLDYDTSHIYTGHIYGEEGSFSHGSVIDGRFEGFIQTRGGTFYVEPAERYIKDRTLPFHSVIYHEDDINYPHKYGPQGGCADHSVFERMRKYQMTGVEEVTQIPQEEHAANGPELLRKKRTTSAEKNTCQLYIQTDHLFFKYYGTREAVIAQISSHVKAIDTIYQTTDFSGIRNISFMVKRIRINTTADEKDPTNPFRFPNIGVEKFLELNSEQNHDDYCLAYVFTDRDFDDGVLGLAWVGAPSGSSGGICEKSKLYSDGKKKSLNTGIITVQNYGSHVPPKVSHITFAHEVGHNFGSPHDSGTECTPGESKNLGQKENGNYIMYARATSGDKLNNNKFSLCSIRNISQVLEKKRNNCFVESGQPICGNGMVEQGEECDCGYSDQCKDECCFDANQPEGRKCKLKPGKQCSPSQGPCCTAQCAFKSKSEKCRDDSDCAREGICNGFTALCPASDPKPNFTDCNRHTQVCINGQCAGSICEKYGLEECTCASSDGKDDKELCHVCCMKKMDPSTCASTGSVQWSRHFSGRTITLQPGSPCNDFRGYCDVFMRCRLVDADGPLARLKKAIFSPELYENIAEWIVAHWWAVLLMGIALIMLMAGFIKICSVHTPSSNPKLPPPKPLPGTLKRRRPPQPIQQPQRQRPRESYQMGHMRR

[11] = target: T4, Matrilysin (Homo sapiens) (UniProt P09237); assay: Inhibition of human recombinant MMP7 at 100 uM using MOCAc-Pro-Leu-Gly-Leu-A2pr(Dnp)-Ala-Arg-NH2 substrate
T4 sequence (whole entry): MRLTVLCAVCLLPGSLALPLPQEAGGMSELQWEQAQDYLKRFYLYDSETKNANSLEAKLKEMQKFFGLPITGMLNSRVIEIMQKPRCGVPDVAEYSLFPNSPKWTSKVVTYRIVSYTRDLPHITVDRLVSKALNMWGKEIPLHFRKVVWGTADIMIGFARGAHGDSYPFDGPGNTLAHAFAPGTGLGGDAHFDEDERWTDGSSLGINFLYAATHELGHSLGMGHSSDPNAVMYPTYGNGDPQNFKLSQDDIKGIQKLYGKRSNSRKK

Mus musculus [12] = assay: Reduction in ROS generation in db/db BKS.Cg-Dock7m+/+ Lepr db/J mouse model of full-thickness excision at 50 ug/wound/day for 3 days dosed topically 1 day after wound creation by L-012 dye based assay; assay type: functional, organism-based
Outline: (§3)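 Wounded db/db mice dosed topically with 50 µg/wound/day or water vehicle; on days 1, 2, 3 and 7 post-wounding, anaesthetised with 2% isoflurane, injected ip with 200 µL L-012 (5 mg/mL in PBS), and bioluminescence imaged immediately at 5-min intervals; n = 3/group/time point.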

[13] = AUC in C57BLKS/6J db/db mouse plasma at 2 mg/kg, iv dosed as single administration by UPLC-MRM analysis; assay type: ADME, organism-based
Salmonella typhimurium = assay: Mutagenicity in Salmonella typhimurium by Ames test; assay type: toxicity, organism-based; details: salmonella enterica subsp. enterica serovar typhimurium
Mus musculus [14] = assay: Reduction in NFkappaB p65 protein levels generation in db/db BKS.Cg-Dock7m+/+ Lepr db/J mouse model of full-thickness excision at 50 ug/wound/day for 2 days dosed topically 1 day after wound creation by ELISA; assay type: functional, organism-based
Mus musculus [15] = assay: Reduction in ROS generation in db/db BKS.Cg-Dock7m+/+ Lepr db/J mouse model of full-thickness excision at 50 ug/wound/day for 7 days dosed topically 1 day after wound creation by L-012 dye based assay; assay type: functional, organism-based; outline: as §3
Mus musculus [16] = assay: Reduction in NFkappaB p65 protein levels generation in db/db BKS.Cg-Dock7m+/+ Lepr db/J mouse model of full-thickness excision at 50 ug/wound/day for 1 day dosed topically 1 day after wound creation by ELISA; assay type: functional, organism-based
in vivo = details: C57BLKS/6J db/db, mouse, plasma, topical or ocular, 2 mg/kg
Mus musculus [17] = assay: Reduction in NFkappaB p65 protein levels generation in db/db BKS.Cg-Dock7m+/+ Lepr db/J mouse model of full-thickness excision at 50 ug/wound/day for 7 days dosed topically 1 day after wound creation by ELISA; assay type: functional, organism-based
Mus musculus [18] = assay: Reduction in NFkappaB p65 protein levels generation in db/db BKS.Cg-Dock7m+/+ Lepr db/J mouse model of full-thickness excision assessed as p65 AUC level at 50 ug/wound/day for 7 days dosed topically 1 day after wound creation by ELISA (reference value: 834 +/- 121 ug/mg.day); assay type: functional, organism-based
Mus musculus [19] = assay: Induction of wound healing in db/db BKS.Cg-Dock7m+/+ Lepr db/J mouse model of full-thickness excision at 50 ug/wound/day for 7 days dosed topically 1 day after wound creation; assay type: functional, organism-based; outline: as §1
[20] = AUC in C57BLKS/6J db/db mouse plasma at 2 mg/kg applied topically to wounds as single administration by UPLC-MRM analysis; assay type: ADME, organism-based; details: topical or ocular
[21] = target: T2, Interstitial collagenase (Homo sapiens); assay: Inhibition of human recombinant MMP1 catalytic domain using Mca-Lys-Pro-Leu-Gly-Leu-Dpa-Ala-Arg-NH2 substrate; outline: as §2

NCc1ccc(Oc2ccc(S(=O)(=O)C[C@@H]3CS3)cc2)cc1
inhibition (Mus musculus [1]): Active | inhibition (Mus musculus [2]): Active | Activity (Mus musculus [3]): Active | inhibition [4]: 25% | Ki [5]: 37 nM | Activity (Mus musculus [6]): inactive | inhibition [7]: 24% | Ki [8]: 53 nM | inhibition [9]: 22% | inhibition [10]: 5% | inhibition [11]: 15%

Cl.NCc1ccc(Oc2ccc(S(=O)(=O)C[C@H]3CS3)cc2)cc1
inhibition (Mus musculus [1]): Active | Activity (Mus musculus [12]): Active | AUC [13]: 0.583 µM·h | Activity (Salmonella typhimurium): Non-Toxic | Activity (Mus musculus [14]): Active | inhibition (Mus musculus [2]): inactive | Activity (Mus musculus [3]): Active | inhibition [4]: 41% | Activity (Mus musculus [15]): Active | Ki [5]: 127 nM | Activity (Mus musculus [6]): Active | inhibition [7]: 22% | Activity (Mus musculus [16]): Active | Ki [8]: 119 nM | bioavailability (in vivo): 3.7% | Activity (Mus musculus [17]): Active | inhibition [9]: 37% | AUC (Mus musculus [18]): 492 µg/mg/day | Activity (Mus musculus [19]): Active | inhibition [10]: 13% | inhibition [11]: 20% | AUC [20]: 0.0217 µM·h

NCc1ccc(Oc2ccc(S(=O)(=O)CC3CS3)cc2)cc1 (racemic)
inhibition (Mus musculus [1]): Active | inhibition (Mus musculus [2]): Active | Activity (Mus musculus [3]): Active | inhibition [4]: 31% | Activity (Mus musculus [6]): inactive | inhibition [7]: 4% | inhibition [9]: 23% | inhibition [10]: 14% | inhibition [11]: 1%

O=S(=O)(CC1CS1)c1ccc(Oc2ccc(O)cc2)cc1 (stereo not drawn)
A0.5 [21]: Nottraceable
